Experimental findings from ChEMBL document CHEMBL1148427, “Diastereoselective synthesis and configuration-dependent activity of (3-substituted-cycloalkyl)glycine pyrrolidides and thiazolidides as dipeptidyl peptidase IV inhibitors” (Bioorg Med Chem Lett, 2004) are described below.

Experiment [1] can be described thus: Inhibitory activity against human aminopeptidase P.
The target of experiment [2] is T1, Prolyl endopeptidase (Homo sapiens, UniProt P48147).
T1 sequence (P48147 whole entry): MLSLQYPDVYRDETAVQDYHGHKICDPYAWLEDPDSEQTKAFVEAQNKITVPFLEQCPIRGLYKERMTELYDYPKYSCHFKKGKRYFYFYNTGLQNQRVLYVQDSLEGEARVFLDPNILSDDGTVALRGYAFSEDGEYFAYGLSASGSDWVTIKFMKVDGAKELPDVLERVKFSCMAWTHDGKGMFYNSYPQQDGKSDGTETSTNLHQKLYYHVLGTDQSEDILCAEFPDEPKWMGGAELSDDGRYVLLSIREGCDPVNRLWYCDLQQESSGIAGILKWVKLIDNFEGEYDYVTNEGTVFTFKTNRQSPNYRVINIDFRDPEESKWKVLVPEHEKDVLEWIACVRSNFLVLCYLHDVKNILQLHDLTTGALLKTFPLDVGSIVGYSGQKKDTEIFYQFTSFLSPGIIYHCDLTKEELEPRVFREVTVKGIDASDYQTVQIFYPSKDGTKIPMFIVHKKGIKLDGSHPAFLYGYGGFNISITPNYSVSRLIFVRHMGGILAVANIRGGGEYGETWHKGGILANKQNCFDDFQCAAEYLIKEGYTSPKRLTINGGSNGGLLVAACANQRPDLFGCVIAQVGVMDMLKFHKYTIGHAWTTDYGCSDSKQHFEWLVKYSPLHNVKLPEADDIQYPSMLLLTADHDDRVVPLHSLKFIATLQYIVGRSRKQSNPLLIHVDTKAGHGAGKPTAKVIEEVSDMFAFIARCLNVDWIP
The experiment in a line: Inhibitory activity against human prolyl endopeptidase.

A further experiment addresses Dipeptidyl peptidase 4 (Homo sapiens, UniProt P27487). Nature of the experiment: Inhibitory activity against human recombinant Dipeptidylpeptidase IV. A digest of the protocol: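 Human recombinant enzyme run in a fluorometric assay with Gly-Pro-AMC as substrate. Cleavage releases fluorescent 7-amino-4-methylcoumarin, which is read to give IC50 values.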
Another experiment has as its target Dipeptidyl peptidase 2 (Homo sapiens, UniProt Q9UHL4). Nature of the experiment: Inhibitory activity against human quiescent cell proline dipeptidase.
Experiment [3] addresses T1, Prolyl endopeptidase. Nature of the experiment: Inhibitory activity against human prolylendopeptidase.

Sequence of Dipeptidyl peptidase 4 (P27487 whole entry): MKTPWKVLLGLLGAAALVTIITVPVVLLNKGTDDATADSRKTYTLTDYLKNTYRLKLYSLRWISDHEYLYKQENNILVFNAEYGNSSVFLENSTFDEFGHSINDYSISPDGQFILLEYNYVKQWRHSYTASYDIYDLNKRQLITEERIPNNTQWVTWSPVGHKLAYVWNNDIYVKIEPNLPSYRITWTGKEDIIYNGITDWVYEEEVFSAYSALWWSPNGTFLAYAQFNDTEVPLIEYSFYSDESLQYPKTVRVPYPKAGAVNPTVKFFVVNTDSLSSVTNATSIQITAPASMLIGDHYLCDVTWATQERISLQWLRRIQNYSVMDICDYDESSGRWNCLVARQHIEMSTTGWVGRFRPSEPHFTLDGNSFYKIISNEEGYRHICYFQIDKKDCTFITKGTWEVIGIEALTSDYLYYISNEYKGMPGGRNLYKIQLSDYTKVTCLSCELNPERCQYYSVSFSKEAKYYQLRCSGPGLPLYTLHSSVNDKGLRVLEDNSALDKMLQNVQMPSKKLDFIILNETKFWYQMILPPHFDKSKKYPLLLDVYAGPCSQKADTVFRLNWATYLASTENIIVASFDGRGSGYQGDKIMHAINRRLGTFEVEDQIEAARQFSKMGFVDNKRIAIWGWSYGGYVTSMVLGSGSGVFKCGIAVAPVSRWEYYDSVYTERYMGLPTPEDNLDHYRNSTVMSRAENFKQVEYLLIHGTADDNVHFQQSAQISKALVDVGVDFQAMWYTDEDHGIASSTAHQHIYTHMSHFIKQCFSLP

For the molecule `N[C@H](C(=O)N1CCCC1)[C@H]1CC[C@@H](O)C1`, the IC50 was over 100000 nM in experiment [1], over 100000 nM at Prolyl endopeptidase [2], 4600 nM on Dipeptidyl peptidase 4 and 50000 nM against Dipeptidyl peptidase 2.

As to `N[C@H](C(=O)N1CCSC1)[C@H]1CC[C@H](NC(=O)Nc2cccc3ccccc23)C1`, the half-maximal inhibitory concentration (IC50) is over 100000 nM in experiment [1], 2100 nM against Prolyl endopeptidase [3], 43 nM at Dipeptidyl peptidase 4 and 26 nM against Dipeptidyl peptidase 2.

`N[C@H](C(=O)N1CCCC1)[C@@H]1CC[C@@H](NS(=O)(=O)c2ccc(OC(F)(F)F)cc2)C1`: the half-maximal inhibitory concentration (IC50) in experiment [1] was over 100000 nM; on Prolyl endopeptidase [3], over 100000 nM; on Dipeptidyl peptidase 4, 170 nM; at Dipeptidyl peptidase 2, 1700 nM.

On to `N[C@H](C(=O)N1CCCC1)[C@H]1CC[C@@H](NS(=O)(=O)c2ccc(OC(F)(F)F)cc2)C1`, for which the concentration for half-maximal inhibition (IC50) in experiment [1] is over 100000 nM; against Prolyl endopeptidase [3], over 100000 nM; at Dipeptidyl peptidase 4, 550 nM; against Dipeptidyl peptidase 2 it was 750 nM.

Take `N[C@H](C(=O)N1CCCC1)[C@H]1CCC[C@@H](OC(=O)Nc2ccc(I)cc2)C1`: the IC50 in experiment [1] is over 100000 nM; on Prolyl endopeptidase [3], 27000 nM; on Dipeptidyl peptidase 4, 110 nM; against Dipeptidyl peptidase 2, 420 nM.

Take `CS(=O)(=O)c1ccccc1S(=O)(=O)N[C@H]1CC[C@H]([C@H](N)C(=O)N2CCCC2)C1`: the IC50 in experiment [1] was over 100000 nM; against Prolyl endopeptidase [3], over 100000 nM; at Dipeptidyl peptidase 4 it was 150 nM; on Dipeptidyl peptidase 2, 1000 nM.

Turning to `CS(=O)(=O)NCCS(=O)(=O)N[C@@H]1CC[C@@H]([C@H](N)C(=O)N2CCCC2)C1`, the IC50 in experiment [1] was over 100000 nM; at Prolyl endopeptidase [2], over 100000 nM; on Dipeptidyl peptidase 4, 71 nM; against Dipeptidyl peptidase 2 it was 21000 nM.

With `CS(=O)(=O)c1ccc(S(=O)(=O)N[C@@H]2CC[C@@H]([C@H](N)C(=O)N3CCCC3)C2)cc1`, the IC50 in experiment [1] is over 100000 nM; at Prolyl endopeptidase [3], over 100000 nM; at Dipeptidyl peptidase 4, 13 nM; on Dipeptidyl peptidase 2 it was 1600 nM.

`CS(=O)(=O)c1ccc(S(=O)(=O)N[C@H]2CC[C@@H]([C@H](N)C(=O)N3CCCC3)C2)cc1`: the IC50 is over 100000 nM in experiment [1], over 100000 nM at Prolyl endopeptidase [3], 420 nM at Dipeptidyl peptidase 4 and 4000 nM at Dipeptidyl peptidase 2.

Broadly, the IC50 is the concentration that gives 50% inhibition.
